In ChEMBL document CHEMBL1139275, “Design, synthesis, and biological evaluation of biotin-labeled (-)-ternatin, a potent fat-accumulation inhibitor against 3T3-L1 adipocytes” (Bioorg Med Chem Lett, 2009):

Legend:
[1] = Cytotoxicity against mouse 3T3L1 cells at 5.2 uM; assay type: cell-based; settings: 3T3-L1 cells, read-out: INH
[2] = test system: 3T3-L1; experiment: Inhibition of fat accumulation in mouse 3T3L1 cells after 7 days; assay type: functional, cell-based; settings: 3T3-L1, 168 h
Procedure, shortened: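 3T3-L1 cells were exposed to each sample during differentiation, while untreated controls became fully mature adipocytes. Fat accumulation was expressed relative to the controls, and IC50 was taken as the concentration giving 50% inhibition. Values are means of quadruplicate determinations.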

[3] = test system: 3T3-L1; experiment: Cytotoxicity against mouse 3T3L1 cells; assay type: cell-based

SMILES	cytotoxicity at 5.2 µM [1] [%]	IC50 [2] [µM]	IC50 [3] [µM]
C#CC[C@@H]1C(=O)N[C@H]([C@H](O)C(C)C)C(=O)N[C@H]([C@@H](C)CC)C(=O)N(C)[C@@H](C)C(=O)N(C)[C@@H](CC(C)C)C(=O)N[C@@H](CC(C)C)C(=O)N(C)[C@@H](C)C(=O)N1C	54	0.019	> 5.2
CC[C@H](C)[C@H]1NC(=O)[C@@H]([C@H](O)C(C)C)NC(=O)[C@@H](Cc2cn(CCOCCOCCNC(=O)CCCC[C@@H]3SC[C@@H]4NC(=O)N[C@@H]43)nn2)N(C)C(=O)[C@H](C)N(C)C(=O)[C@H](CC(C)C)NC(=O)[C@H](CC(C)C)N(C)C(=O)[C@H](C)N(C)C1=O	–	46	> 86
CC[C@H](C)[C@H]1NC(=O)[C@@H](CO)NC(=O)[C@@H](C)N(C)C(=O)[C@H](C)N(C)C(=O)[C@H](CC(C)C)NC(=O)[C@H](CC(C)C)N(C)C(=O)[C@H](C)N(C)C1=O	–	12	–
CC[C@H](C)[C@H]1NC(=O)[C@@H]([C@@H](C)O)NC(=O)[C@@H](C)N(C)C(=O)[C@H](C)N(C)C(=O)[C@H](CC(C)C)NC(=O)[C@H](CC(C)C)N(C)C(=O)[C@H](C)N(C)C1=O	–	3.1	–
